Assay outcomes: PubChem, several laboratories
Sampled rows, rich in hits. Any-hit rate of the full collection: about 3.1%.
TbHK1 inh – blocks Trypanosoma brucei hexokinase 1 activity. recombinant TbHK1, G6PDH-coupled NADH A340. inhibition, % at 10 µM. 0.11% of 220,000 active;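 active = inhibition of 50% or more in the single-dose primary screen; inactive = inhibition below 50%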
HSP90 inh – blocks HSP90-mediated luciferase refolding in reticulocyte lysate. AID 1789. 0.91% of 290,000 active. inhibition, % at 5.6 µM. Rabbit reticulocyte lysate, luciferase refolding luminescence, 3 h;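 active = inhibition above the screen-wide mean plus 3 SD, computed separately per campaign, cut at about 16% in these data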;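 note: inhibitors lower the luminescence because luciferase stays unfolded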
HSF1 activator – increases HSF-1 driven luciferase reporter signal; NIH3T3-HGL HSF-1 luciferase reporter, MG132, 8 h; 100% = twice DMSO control signal; activation, % at 9 µM; 1.7% of 300,000 active;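 active = mean replicate activation of at least 50% with a set share of replicates each reaching 50%; inconclusive = only one of those two conditions met; inactive = mean below 50% and too few replicates reaching it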
HKDC1 inhibitor – blocks human hexokinase HKDC1 activity. Q2TB90. recombinant HKDC1, G6PDH/diaphorase resazurin coupled fluorescence. inhibition, % at 20 µM. 0.16% of 340,000 active;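 active = inhibition above about 35% when tested at 20 µM, limit read from the data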
Target sequence (Q2TB90 whole entry, looked up): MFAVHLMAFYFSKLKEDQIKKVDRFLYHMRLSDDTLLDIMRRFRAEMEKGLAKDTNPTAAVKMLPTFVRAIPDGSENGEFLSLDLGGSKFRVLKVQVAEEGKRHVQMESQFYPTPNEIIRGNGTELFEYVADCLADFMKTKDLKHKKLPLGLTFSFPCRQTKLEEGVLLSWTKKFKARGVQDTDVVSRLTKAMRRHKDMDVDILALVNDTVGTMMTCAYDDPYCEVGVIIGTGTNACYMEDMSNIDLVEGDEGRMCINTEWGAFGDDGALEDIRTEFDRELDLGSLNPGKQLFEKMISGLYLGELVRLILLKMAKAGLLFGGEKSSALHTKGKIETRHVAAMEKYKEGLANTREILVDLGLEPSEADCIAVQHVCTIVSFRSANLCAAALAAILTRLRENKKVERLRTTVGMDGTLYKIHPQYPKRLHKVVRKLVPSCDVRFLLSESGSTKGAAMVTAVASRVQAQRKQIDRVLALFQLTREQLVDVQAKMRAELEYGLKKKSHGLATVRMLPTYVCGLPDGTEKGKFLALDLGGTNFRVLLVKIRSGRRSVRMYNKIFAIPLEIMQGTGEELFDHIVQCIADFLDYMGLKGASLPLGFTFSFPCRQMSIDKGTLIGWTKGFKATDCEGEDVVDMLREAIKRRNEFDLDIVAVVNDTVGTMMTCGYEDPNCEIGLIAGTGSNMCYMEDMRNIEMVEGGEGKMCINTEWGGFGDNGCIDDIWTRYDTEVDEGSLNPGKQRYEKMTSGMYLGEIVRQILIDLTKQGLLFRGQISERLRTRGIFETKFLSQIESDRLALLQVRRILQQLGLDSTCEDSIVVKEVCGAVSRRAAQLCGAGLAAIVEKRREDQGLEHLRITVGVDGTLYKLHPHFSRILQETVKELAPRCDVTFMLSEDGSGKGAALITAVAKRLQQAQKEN
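Assay system: in-house recombinant HK5 (HKDC1) enzyme. Input: HKDC1 at 5 µg/mL. Medium: Tris pH 8.0 buffer with MgCl2, Tween-20, BSA, BME. Dosing: single 20 µM dose. Schedule: 90 min reaction incubation at room temperature, dark. Signal: resazurin-to-resorufin fluorescence via G6PDH and diaphorase coupling, 525/613 nm. Controls: DMSO-enzyme wells negative, buffer-substituted wells positive.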
HSF1 inh – HSF1 inhibition; NIH3T3-HGL HSE-luciferase, MG132-induced, luminescence 8 h; hits give low values; activity change, negative = inhibition, % at 7.5 µM (by protocol); 0.77% of 300,000 active; AID 2098;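 active = more than half of replicate wells show activity change below -50%, luminescence cut by over half; inconclusive = some wells, but at most half, below -50%; inactive = no replicate well below -50%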;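 note: luciferase reports HSF-1 transcriptional activity via heat shock element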
Hsp70 act – Hsp70 transcriptional activation, primary screen. HeLa Hsp70 promoter luciferase reporter, luminescence; scaled: vehicle 0, proteasome-inhibitor control 100%. activation, % at 10 µM. 0.04% of 200,000 active;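 active = activation above the mean across all tested compounds plus 3 SD, cutoff set per campaign, cut at about 5.5% in these data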
Numbers stand for hits; . = inactive; ? = inconclusive; / = no result given.

SMILES	TbHK1 inh	HSP90 inh	HSF1 activator	HKDC1 inhibitor	HSF1 inh	Hsp70 act
CC1C(=O)NN=C1C(=O)N/N=C\C(Br)=C\c1ccccc1 (configuration not stated)	.	.	213	.	.	.
CCc1ccc(N(C(=O)c2snc(C(N)=O)c2N)C(C(=O)NC2CCCC2)c2ccncc2)cc1 (configuration not stated)	/	.	.	.	.	/
Cc1cc(OCC(=O)Nc2ccc(CN3CCOCC3)cc2)c2c(C)c(C)c(=O)oc2c1	/	.	.	.	.	/
COc1ccc(N(CC(=O)NCc2ccccc2OC)S(=O)(=O)c2ccc(C)cc2)cc1Cl	/	.	.	.	.	/
CC(C)CCNc1nc(N)c([N+](=O)[O-])c(N2CCCCCC2)n1	/	.	.	.	.	/
CC1Cc2ccccc2N1C(=O)COC(=O)c1cccc(Br)c1 (configuration not stated)	/	/	/	.	/	/
Nc1ccc(Sc2cnn(-c3ccccc3)c(=O)c2Cl)cc1	.	.	57	.	.	.
O=C1c2ccccc2C(Nc2ccc3c(c2)OCO3)N1Cc1ccc2c(c1)OCO2 (configuration not stated)	.	.	.	.	.	.
O=C(CCN1CCc2ccccc2C(c2ccccc2)C1)c1ccc2c(c1)OCCO2 (configuration not stated)	.	.	87	.	.	.
COc1ccc(-c2cn3cc(C)ccc3n2)cc1OC	.	.	96	.	.	.
Oc1ccc(Cl)cc1N=Cc1sc2ccccc2c1Cl	.	64	.	.	.	.
CC[C@H](C)NC(=O)c1ccc(Cn2c(=S)[nH]c3c([nH]c4ccc(OC)cc43)c2=O)cc1	.	.	.	.	-58	.
COC(=O)CS(=O)(=O)c1nnc([C@H](Cc2ccccc2)NC(=O)OC(C)(C)C)o1	.	.	?	.	.	.
CCOC(=O)c1ccc(S(=O)(=O)Nc2cc(S(=O)(=O)Nc3ccc(OC)cc3)ccc2O)cc1	/	/	/	.	/	/
COc1cccc(N2CCN(c3ncnc4c3[nH]c3ccc(F)cc34)CC2C)c1 (configuration not stated)	.	.	.	.	-84	.
O=C1CCc2cc(NS(=O)(=O)c3ccc(F)cc3)cc3c2N1CC3	/	/	.	.	.	/
CC(C)CCNC1c2ccccc2C(=O)N1Cc1ccccc1 (configuration not stated)	/	.	54	.	.	/
C=CCN1C(=O)C(Cc2ccc(OCC)cc2)S/C1=N\N=C\c1cccs1 (configuration not stated)	.	.	56	.	.	.
CCC(=O)N1c2ccc(S(=O)(=O)CCC(=O)Nc3ccc(OC)cc3OC)cc2CC1C (configuration not stated)	/	.	53	.	.	/
CCc1ccc(NC(=O)c2cc(C)on2)cc1	.	.	58	.	.	.
CCCn1c(NCc2cccc(OC)c2O)nc2ccccc21	.	.	62	.	.	.
CCN(Cc1ccncc1)C(=O)c1ccc(Br)o1	/	.	.	.	.	/
O=C(CSc1nnc(Cn2cnc3ccccc32)o1)Nc1cccc2ccccc12	.	.	51	.	.	.
O=C(Nc1ccc(-c2nc3ccccc3s2)cc1)C1=COCCO1	.	.	.	.	-56	.
COc1ccccc1-c1cc2nc(C)c(CCC(=O)NCc3ccc(F)cc3)c(C)n2n1	.	.	.	.	.	/
SMILES	TbHK1 inh	HSP90 inh	HSF1 activator	HKDC1 inhibitor	HSF1 inh	Hsp70 act
COc1ccc(C)cc1NC(=O)CSc1nnc(COc2ccc(Cl)cc2)n1Cc1ccco1	.	.	106.6	.	.	.
N#Cc1c(NC(=O)c2ccc([N+](=O)[O-])o2)sc2c1CCC2	/	.	.	.	.	/
COc1ccccc1NS(=O)(=O)c1cc(C(=O)Nc2ccc(S(=O)(=O)Nc3onc(C)c3C)cc2)ccc1C	/	/	/	.	/	/
O=C(O)c1ccc(/C=N/Nc2nc3ccccc3[nH]2)cc1	.	.	.	.	.	/
O=[N+]([O-])c1nn(-c2ccc3c(c2)OCCO3)n(O)c1=Nc1ccc(Cl)cc1	.	.	.	.	-79	.
O=S(=O)(Nc1cc(Cl)cc(Cl)c1)N1CCOCC1	/	.	.	.	.	/
O=C(NCCc1ccccc1)C(=O)NCC1OCCCN1S(=O)(=O)c1cc(F)ccc1F (configuration not stated)	/	16.2	.	.	.	/
COc1ccccc1NS(=O)(=O)c1cccc(NC(=O)CCNC(=O)c2ccccc2OC)c1	/	/	/	.	/	/
O=C1CCCN1CCCN=c1c([N+](=O)[O-])nn(-c2ccc(Cl)cc2)n1O	.	.	62	.	.	.
O=C(CSc1n[nH]c(-c2cccnc2)n1)Nc1ccccc1C(F)(F)F	/	.	.	.	.	/
CC(C)Oc1ccc(CNC(=O)CCCN2C(=O)C(c3ccccc3)Oc3cccnc32)cc1 (configuration not stated)	/	.	.	.	.	/
c1ccc(CN=C2NN=C(c3cc4ccccc4o3)CS2)cc1	.	.	.	.	.	.
COc1ccc2cc(/C=C/C(=O)N3CCN(CC(=O)N4CCCCCC4)CC3)ccc2c1	/	.	61	.	.	/
Cc1cc(C)nc(NC(=O)/C=C/c2ccccc2Cl)c1	.	.	84	.	.	.
CCCCCCN1C=CC=C/C1=C\C=C(C#N)C#N	.	.	.	.	.	/
NC(=O)C1=CC2C3C=CC2(O)C(=O)OC3O1 (configuration not stated)	/	/	/	.	/	/
O=C1/C(=C/c2ccccc2Cl)SC(=S)N1CCCC(=O)N(CCO)c1ccccc1	/	.	.	.	.	/
O=S(=O)(c1ccc(-n2cnnn2)cc1)N1CCNCC1	/	.	83	.	.	/
O=C(NC(=S)Nc1cccnc1)c1cc2ccccc2o1	.	.	59	.	.	.
C/C(Cl)=C/Cc1c(C)[nH]c2c(ccc3ccccc32)c1=O	/	.	.	.	.	/
COc1cccc(N(C(=O)c2snc(C(N)=O)c2N)C(C(=O)NCC2CCCO2)c2cccs2)c1 (configuration not stated)	/	.	.	.	.	/
Cc1ccccc1NC(=O)c1ccc2c(c1)OCCO2	.	.	.	.	-65.5	.
O=C(CNC(=O)[C@@H]1Cc2ccccc2CN1)Nc1ccc2c(c1)OCCO2	/	.	.	.	-52	/
COc1ccc(C(=O)N/N=C(\c2ccccc2)c2ccccn2)cc1	.	.	100	.	.	.
CCC(=O)NC(=S)Nc1ccc(NC(=O)COc2ccc(Cl)c(C)c2)cc1	.	.	79.2	.	.	.
SMILES	TbHK1 inh	HSP90 inh	HSF1 activator	HKDC1 inhibitor	HSF1 inh	Hsp70 act
O=C(C1CCN(S(=O)(=O)c2ccc(-n3cnnn3)cc2)CC1)N1CCCCC1	/	.	.	.	.	/
O=C(c1ccc(Cl)cc1)c1ccc(CN2C(=O)c3ccccc3C2=O)o1	.	.	.	.	.	.
O=C(Nc1ccc(F)cc1)c1nc(S(=O)(=O)Cc2ccccc2)ncc1Cl	/	.	.	.	-85	/
O=C(Nc1ccc2ccccc2c1)c1cccc(F)c1	.	.	79	.	.	/
O=C(Nc1cccc(Cl)c1)c1ccc(=O)[nH]n1	/	.	.	.	.	/
CCN1CCN(CCCNC(=O)c2ccc3c(Cl)c4c(nc3c2)CCCC4)CC1	/	.	97	.	.	/
CCOC(=O)C1CCCN(S(=O)(=O)c2cc3c4c(c2)CCC(=O)N4CCC3)C1 (configuration not stated)	/	/	.	.	.	/
